# From PubChem
# SENP1 FRET inh: human SENP1 catalytic domain inhibitors, primary screen, biochemical, FRET, uHTS; Sentrin-specific protease 1 (Homo sapiens), Q9P0U3; recombinant SENP1 catalytic domain, CyPet-SUMO1-YPet FRET cleavage; inhibition, % at 10 µM; 0.21% of 360,000 active; AID 624204, 2012;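 active means inhibition at least 30% at 10 µM, raw YFP signal under a set limit, fluorescence ratio 0.5 to 1.5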;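 further: 0% = enzyme with DMSO and 100% = no enzyme wells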
# Target sequence (Q9P0U3 419-644 limits assumed): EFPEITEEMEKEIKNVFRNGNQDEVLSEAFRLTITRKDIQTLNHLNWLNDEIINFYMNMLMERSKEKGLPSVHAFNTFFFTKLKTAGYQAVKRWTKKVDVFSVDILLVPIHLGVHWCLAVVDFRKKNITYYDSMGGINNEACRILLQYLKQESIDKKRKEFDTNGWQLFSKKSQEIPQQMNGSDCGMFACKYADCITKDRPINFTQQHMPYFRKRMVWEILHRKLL
#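 Assay system – human recombinant His6-tagged SENP1 catalytic domain enzyme · Input – SENP1 enzyme, 20 pM final · Buffer or medium – Tris pH 8 buffer plus EDTA, NaCl, BME, BSA, NP40, catalase · Schedule – 50 min reaction at room temperature · Technique – FRET read of cyan and yellow fluorescence · Control set – no-enzyme wells low, DMSO-plus-enzyme wells high control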
# JMJD2C inh: inhibitors of GASC-1 histone demethylase, primary screen, biochemical, fluorescence, DELFIA europium | Lysine-specific demethylase 4C (Homo sapiens), Q9H3R0 | GST-JMJD2C(1-420) H3K9me3 demethylation | inhibition, % at 2.35 µM | 0.069% of 330,000 active;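 active means more than half of a compound's replicate wells show inhibition beyond 50%, single wells judged on their own value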;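 further: signal counts dimethyl H3K9 product captured on neutravidin plate; 0% = median of DMSO wells and 100% = 0.3 times that DMSO median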
# Target sequence (Q9H3R0 1-420 limits assumed): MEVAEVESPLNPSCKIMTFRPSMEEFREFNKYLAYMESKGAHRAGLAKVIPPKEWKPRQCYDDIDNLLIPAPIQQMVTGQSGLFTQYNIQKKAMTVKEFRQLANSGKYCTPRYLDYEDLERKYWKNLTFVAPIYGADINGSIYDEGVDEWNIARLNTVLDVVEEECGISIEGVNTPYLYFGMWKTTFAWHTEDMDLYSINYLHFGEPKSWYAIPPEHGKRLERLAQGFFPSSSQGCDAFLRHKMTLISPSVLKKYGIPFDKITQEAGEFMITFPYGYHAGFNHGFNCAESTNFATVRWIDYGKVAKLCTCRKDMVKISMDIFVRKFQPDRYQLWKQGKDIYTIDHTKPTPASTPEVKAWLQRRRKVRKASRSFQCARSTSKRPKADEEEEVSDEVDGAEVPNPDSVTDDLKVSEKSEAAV
# FAS TE block: FAS thioesterase domain inhibitors, primary screen, biochemical, fluorescence intensity, uHTS; Fatty acid synthase (Homo sapiens), P49327; recombinant FAS-TE, OMFH fluorogenic substrate, fluorescence endpoint; inhibition, % at 15 µM; 0.67% of 360,000 active; AID 602261, 2012;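 active means compounds whose normalised, plate-corrected inhibition of enzyme fluorescence in the single-dose primary screen is 50% or more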;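 further: 0% = DMSO with enzyme and 100% = substrate without enzyme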
# Arr AP2 block: inhibitors of beta-arrestin/AP2 binding, primary screen, biochemical, GPCR trafficking, flow cytometry. beta-arrestin 1 C-terminal peptide binding to AP2 beta2-adaptin appendage (human). FITC-arrestin peptide / GST-AP2 beads; AP2 beta2 appendage carries R879A mutation. inhibition, % at 10 µM. 0.31% of 340,000 active;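 active means inhibition above a set limit, near 3 SD of compounds lacking own fluorescence, cut at about 54% in these data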;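 further: plate controls were DMSO wells for no effect and 5 µM unlabelled arrestin peptide for full effect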
#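 system = GST-tagged AP2 beta2-adaptin appendage (R879A) on 4 µm glutathione beads | reagent = FITC-labelled arrestin peptide probe, 50 nM final | schedule = compound with beads 12 min RT, then probe 1 h RT | signal = HyperCyt-sampled flow cytometry, FL1 channel, ex 488/em 535 nm | read-out = percent response from loss of bead-bound FITC fluorescence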
# FAS-TE conf: FAS thioesterase domain inhibitors, confirmation, biochemical, fluorescence intensity, single concentration; shares compounds with FAS TE block; recombinant FAS-TE, OMFH fluorogenic substrate; inhibition, % at 15 µM; 45% of 2,300 active;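 active means compounds inhibiting the enzyme by at least 50% at 15 µM in any one of the replicates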;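 further: 0% = enzyme with DMSO only and 100% = wells lacking enzyme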
# Active calls of the source: *; ? = inconclusive; . = no result given. Hits are enriched below; roughly 1.1% of the tested compounds scored in any of these assays.
SMILES,SENP1 FRET inh,JMJD2C inh,FAS TE block,Arr AP2 block,FAS-TE conf
Cc1ccc(S(=O)(=O)N2C[C@H]3[C@H]4C(=O)N(c5ccccc5)C(=O)[C@H]4CC(=O)[C@H]3[C@@H]2c2ccccc2)cc1,-11.2,.,5.0,.,.
C[C@H](CO)N1C[C@H](C)[C@H](CN(C)S(C)(=O)=O)OCc2cnnn2CCCC1=O,1.8,.,-9.2,.,.
Cn1cc2cccc([N+](=O)[O-])c2n1,1.4,5.2,-5.0,10.1,.
O=C(COC(=O)c1cc([N+](=O)[O-])ccc1N1CCOCC1)Nc1cccc(F)c1,0.9,0.7,90.1*,-3.9,93.0*
C[C@H](CO)N1C[C@H](C)[C@@H](CN(C)S(=O)(=O)c2ccc(F)cc2)Oc2ccc(NC(=O)Nc3ccccc3)cc2C1=O,1.4,29.9,4.8,-5.2,.
CCOC1=C2[C@@H](CN(S(=O)(=O)c3ccccc3)[C@H]2c2ccccc2)[C@H]2C(=O)N(c3ccccc3)C(=O)[C@H]2C1,4.6,.,22.5,.,.
COc1ccc(CCC(=O)N2c3ccccc3N=C(c3ccc(C(F)(F)F)cc3)C2C(=O)NC2CCCC2)cc1 (stereo not given),-0.9,.,.,.,.
O=C1CC(N2CCN(c3ccc(S(=O)(=O)N4CCOCC4)cc3)CC2)C(=O)N1Cc1ccccc1 (stereo not given),1.8,3.4,55.7*,10.0,64.7*
Cc1cccc(C(=O)NCCC(=O)Nc2ccc(C)c(F)c2)c1,0.9,-28.1,5.1,9.7,.
C/C(=N\Nc1ccccn1)c1ccc(S(=O)(=O)NCc2ccco2)cc1,2.6,-2.7,53.7*,31.4,40.2*
CSc1ccc(-c2nc(O)c3cnccn23)cc1,-23.9,3.8,-9.8,3.8,.
CCN(C(=O)COC(=O)CNC(=O)C12CC3CC(CC(C3)C1)C2)C1CCS(=O)(=O)C1 (stereo not given),2.3,-0.6,-6.2,-6.3,.
CC1Cc2ccccc2N1C(=O)CSc1nc2cc3c(cc2cc1C#N)OCO3 (stereo not given),13.7,.,73.8*,13.1,32.2
Cn1c(SCC(=O)Nc2ncc(C(F)(F)F)cc2Cl)nnc1-c1ccc(Cl)cc1,-2.3,0.6,80.8*,-7.2,90.2*
COC(=O)[C@]1(Cc2ccccc2)N[C@H](c2ccc(-c3ccc(Cl)c(Cl)c3)cc2)[C@@H]2C(=O)N(C)C(=O)[C@@H]21,-2.9,21.6,89.8*,0.4,21.7
CCOC(=O)C1(Cc2ccccc2)CCCN(C(=O)c2cn[nH]c2)C1 (stereo not given),1.9,-6.9,-5.6,7.2,.
CCN(CC)c1ccc(C(=O)OCC(=O)N(C)Cc2ccccc2)cc1,2.0,.,6.8,4.8,.
CCc1ccc(C(=O)NNc2cc(Cl)ccc2Cl)cc1,0.7,-4.4,50.5*,9.2,13.6
COc1ccc2c(c1)[C@@H]1[C@H](CO2)[C@H](c2ccccc2)[C@]2(C)C(=O)NCC(=O)N12,1.8,3.7,-11.4,-3.7,.
O=C(NN=Cc1ccccc1O)c1cccc([N+](=O)[O-])c1,3.3,.,61.2*,-1.6,3.7
Cn1c2c(c(=O)n(C)c1=O)C(C(F)(F)F)(C(F)(F)F)N=C(c1ccccc1Cl)N2,0.8,?,-5.5,-1.3,.
COC(=O)c1ccccc1NC(=O)N1c2ccccc2CC1C (stereo not given),-2.4,38.3,25.3,5.1,.
COc1ccccc1NC(=O)c1ccccc1S(=O)(=O)c1ccc([N+](=O)[O-])cc1,1.0,-0.8,53.9*,-12.8,62.6*
C[C@@]12C(=O)N(Cc3ccc(-c4ccccc4)cc3)CC(=O)N1[C@H](/C=C/c1ccccc1)[C@@H]1C(=O)N(c3ccccc3)C(=O)[C@@H]12,0.6,-13.2,50.3*,-1.7,13.4
CC(NC(=O)c1ccc([N+](=O)[O-])cc1[N+](=O)[O-])c1ccc(-c2ccccc2)cc1 (stereo not given),3.6,0.5,55.3*,7.3,42.4
SMILES,SENP1 FRET inh,JMJD2C inh,FAS TE block,Arr AP2 block,FAS-TE conf
O=[N+]([O-])c1ccc(O)c(/C=N/Nc2ncnc3c2cnn3-c2ccccc2)c1,-54.3,1.4,56.3*,12.8,27.7
Cc1ccc(C(C(=O)NC2CCCCC2)N(C(=O)CCCC(=O)Nc2ccccn2)c2ccc3c(c2)OCCO3)cc1 (stereo not given),2.7,1.0,52.2*,3.3,44.6
COc1ccc(OC2(C)CCN(Cc3ccc(-c4ccccc4)o3)C2)cc1 (stereo not given),-6.9,.,9.7,.,.
Cc1ccc(-c2c(C(=O)N(C)Cc3ccccc3)oc(=O)c3ccccc23)cc1,2.0,17.5,53.6*,1.5,51.1*
COC(=O)[C@]1(Cc2ccccc2)N[C@H](c2ccc(-c3cccc(Cl)c3)cc2)[C@@H]2C(=O)N(C)C(=O)[C@@H]21,-2.3,?,91.2*,28.2,20.9
CCOC(=O)CSc1nc(C)cc(C)c1C#N,-1.3,3.1,-1.5,11.0,.
COC(=O)C1=C(C(=O)OC)[C@]2([C@@H]3CC=CCN[C@@H](Cc4ccccc4)C(=O)N3Cc3ccccc3)C=C[C@H]1O2,-0.2,.,40.7,-0.8,.
O=c1[nH]ncc2c3ccccc3n(Cc3ccc(F)cc3)c12,0.6,-14.0,2.3,8.1,.
CC(C)(C)NC(=O)c1ccc(COc2ccc(Cl)cc2Cl)o1,2.1,-17.2,65.2*,28.6,20.6
CS(=O)(=O)Nc1ccc(-c2cn3c(n2)SCC3)cc1,-0.7,6.3,-5.5,-16.0,.
CCN(CC)C(=O)C1CCCN(c2ccc([N+](=O)[O-])cc2/C=N/NC(=O)c2cccc([N+](=O)[O-])c2)C1 (stereo not given),-5.2,2.4,77.3*,-3.2,25.9
CCOC(=O)c1ccccc1NC(=O)COC(=O)c1cc([N+](=O)[O-])ccc1N1CCOCC1,-0.5,-18.7,53.4*,15.8,19.0
CN1C[C@H](C(=O)NC2(C)OC3(O)[C@@H]4CCCN4C(=O)[C@H](Cc4ccccc4)N3C2=O)CC2c3cccc4[nH]cc(c34)C[C@H]21 (stereo not given in full),35.8,15.0,58.8*,-8.6,73.0*
N#C/C(=C\c1c(N2CCN(Cc3ccccc3)CC2)nc2ccccn2c1=O)S(=O)(=O)c1ccccc1,-28.6,-1.0,56.1*,29.9,12.9
